In ChEMBL document CHEMBL3407461 (J Med Chem, 2014):

Assays:
Mus musculus [1] = test: Antinociceptive activity in chronic constriction injury neutropathic pain CD-1 mouse model assessed as maximum protection on ipsilateral hind paw at 3 umol/kg, po after 30 mins to 5 hrs post dose relative to control; assay type: functional; conditions: CD-1, po
[2] = biological target: T1, Adenosine receptor A1 (Homo sapiens) (UniProt P30542); test: Displacement of [3H]R-PIA from human recombinant A1 adenosine receptor expressed in CHO cells at 10 uM after 60 mins by liquid scintillation counting; assay type: cell-based
T1 sequence (whole entry): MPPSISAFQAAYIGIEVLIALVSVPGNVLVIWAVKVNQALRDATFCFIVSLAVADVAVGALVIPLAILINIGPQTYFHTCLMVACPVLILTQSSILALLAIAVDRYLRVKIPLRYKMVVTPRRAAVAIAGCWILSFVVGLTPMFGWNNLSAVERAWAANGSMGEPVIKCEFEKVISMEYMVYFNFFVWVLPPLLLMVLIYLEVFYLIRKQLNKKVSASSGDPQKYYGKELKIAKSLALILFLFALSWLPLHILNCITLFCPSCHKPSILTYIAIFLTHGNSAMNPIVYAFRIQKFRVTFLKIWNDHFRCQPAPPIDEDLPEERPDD

[3] = biological target: Adenosine receptor A2a (Homo sapiens) (UniProt P29274); test: Displacement of [3H]CGS21680 from human recombinant A2A adenosine receptor expressed in HEK293 cells at 10 uM after 60 mins by liquid scintillation counting; assay type: cell-based
Mus musculus [4] = test: Antinociceptive activity in chronic constriction injury neutropathic pain CD-1 mouse model assessed as time for peak protection at 3 umol/kg, po; assay type: functional
How it was run: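 Male CD-1 mice (25−30 g), chronic constriction injury of left sciatic nerve (Bennett model) under isoflurane. Dosed by gavage (3 μmol/kg, 0.2 mL) at peak mechano-allodynia on day 7; vehicle 10% DMSO in 0.5% methylcellulose. Paw withdrawal threshold (g) measured on the ipsilateral hind paw from 30 min to 5 h post dose. Expressed as % reversal, mean ± SEM over n animals.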

Mus musculus [5] = test: Antinociceptive activity in chronic constriction injury neutropathic pain CD-1 mouse model at 3 umol/kg, po after 3 hrs post dose relative to control; assay type: functional

Chain of Adenosine receptor A2a (Homo sapiens) (P29274 whole entry): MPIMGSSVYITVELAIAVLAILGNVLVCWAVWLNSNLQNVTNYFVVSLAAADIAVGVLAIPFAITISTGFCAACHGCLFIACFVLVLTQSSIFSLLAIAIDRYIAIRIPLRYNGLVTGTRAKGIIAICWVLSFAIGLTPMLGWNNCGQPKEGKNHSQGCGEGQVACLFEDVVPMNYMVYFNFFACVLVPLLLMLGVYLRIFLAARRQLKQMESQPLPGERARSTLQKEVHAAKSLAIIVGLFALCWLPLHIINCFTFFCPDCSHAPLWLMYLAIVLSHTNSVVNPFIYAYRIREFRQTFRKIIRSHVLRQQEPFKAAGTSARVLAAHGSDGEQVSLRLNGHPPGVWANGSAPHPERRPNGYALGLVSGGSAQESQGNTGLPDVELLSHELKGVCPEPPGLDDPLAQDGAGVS

| SMILES | inhibition [2] | inhibition [3] | Emax at 3 µmol/kg (Mus musculus [1]) | Time (Mus musculus [4]) | Activity (Mus musculus [5]) |
| --- | --- | --- | --- | --- | --- |
| CNC(=O)[C@@]12C[C@@H]1[C@@H](n1cnc3c(NC)nc(C#Cc4cc5ccccc5o4)nc31)[C@H](O)[C@@H]2O | 13% | 18% | 87.4% | 1 h | – |
| CNC(=O)[C@@]12C[C@@H]1[C@@H](n1cnc3c(NC)nc(C#Cc4cccc(OC)c4)nc31)[C@H](O)[C@@H]2O | 8% | 26% | – | 0.5 h | – |
| CNC(=O)[C@@]12C[C@@H]1[C@@H](n1cnc3c(NC)nc(C#Cc4cc(C)c(C)o4)nc31)[C@H](O)[C@@H]2O | 15% | 21% | – | 1 h | – |
| CNC(=O)[C@@]12C[C@@H]1[C@@H](n1cnc3c(NC)nc(C#CC4CCCCC4)nc31)[C@H](O)[C@@H]2O | 15% | 45% | 64.1% | 1 h | – |
| CCc1ccc(C#Cc2nc(NC)c3ncn([C@H]4[C@H](O)[C@H](O)[C@]5(C(=O)NC)C[C@H]45)c3n2)o1 | 18% | 4% | – | 1 h | – |
| CNC(=O)[C@@]12C[C@@H]1[C@@H](n1cnc3c(NC)nc(C#Cc4ccc(OC)cc4)nc31)[C@H](O)[C@@H]2O | 10% | 24% | – | 0.5 h | – |
| CNC(=O)[C@@]12C[C@@H]1[C@@H](n1cnc3c(NC)nc(C#Cc4ccc(CO)cc4)nc31)[C@H](O)[C@@H]2O | 16% | 11% | – | 1 h | – |
| CNC(=O)[C@@]12C[C@@H]1[C@@H](n1cnc3c(NC)nc(C#Cc4cccc(C(F)(F)F)c4)nc31)C(O)C2O (single isomer, unassigned) | 10% | 12% | – | 0.5 h | – |
| CNC(=O)[C@H]1O[C@@H](n2cnc3c(NCc4cccc(I)c4)ncnc32)[C@H](O)[C@@H]1O [IB-MECA] | – | – | 94.1% | 1 h | 38.7% |

More lines, main results first:

| inhibition [2] | inhibition [3] | SMILES | Emax at 3 µmol/kg (Mus musculus [1]) | Time (Mus musculus [4]) | Activity (Mus musculus [5]) |
| --- | --- | --- | --- | --- | --- |
| 13% | – | CNC(=O)[C@@]12C[C@@H]1[C@@H](n1cnc3c(NC)nc(C#Cc4ccccn4)nc31)[C@H](O)[C@@H]2O | 31.8% | 0.5 h | 0% |
| 15% | 2% | CNC(=O)[C@@]12C[C@@H]1[C@@H](n1cnc3c(NC)nc(C#Cc4ccncc4)nc31)[C@H](O)[C@@H]2O | – | 1 h | – |
| 12% | 20% | CNC(=O)[C@@]12C[C@@H]1[C@@H](n1cnc3c(NC)nc(C#Cc4ccccc4OC)nc31)[C@H](O)[C@@H]2O | 64.3% | 1 h | – |
| 11% | 13% | CNC(=O)[C@@]12C[C@@H]1[C@@H](n1cnc3c(NC)nc(C#Cc4cccnn4)nc31)[C@H](O)[C@@H]2O | – | 0.5 h | – |
| 16% | 12% | CNC(=O)[C@@]12C[C@@H]1[C@@H](n1cnc3c(NC)nc(C#Cc4cccnc4)nc31)[C@H](O)[C@@H]2O | – | 0.5 h | – |
| 11% | 3% | CNC(=O)[C@@]12C[C@@H]1[C@@H](n1cnc3c(NC)nc(C#Cc4ccsc4)nc31)[C@H](O)[C@@H]2O | – | 0.5 h | – |
| 18% | – | CNC(=O)[C@@]12C[C@@H]1[C@@H](n1cnc3c(NC)nc(C#Cc4ccccc4)nc31)[C@H](O)[C@@H]2O | 44.1% | 0.5 h | 5% |
| 25% | 27% | CNC(=O)[C@@]12C[C@@H]1[C@@H](n1cnc3c(NC)nc(C#Cc4ncccn4)nc31)[C@H](O)[C@@H]2O | 92.3% | 0.5 h | – |
| 30% | 19% | CNC(=O)[C@@]12C[C@@H]1[C@@H](n1cnc3c(NC)nc(C#Cc4cc[nH]n4)nc31)[C@H](O)[C@@H]2O | – | 0.5 h | – |
